Assay results from ChEMBL document CHEMBL1157094, “Study on the constituents of Mexican propolis and their cytotoxic activity against PANC-1 human pancreatic cancer cells” (J Nat Prod, 2010).
The source made the active and inactive calls. The calls are words filed in the database; no cut-off is given here.

tested on: PANC-1; experiment: Induction of apoptosis in human PANC1 cells in nutrient-deprived condition assessed as membrane bleb formation at 12.5 uM after 24 hrs by phase-contrast microscopy; format: functional, cell-based; conditions: not given
In short: (§1)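 PANC-1 cells were seeded at 2 × 10^4 per well and grown 24 h in DMEM at 37 °C under 5% CO2/95% air. They were then washed with PBS and switched to nutrient-deprived medium (NDM) containing test compound. After 24 h exposure at 12.5 µM, morphology was photographed under a phase-contrast microscope at 200× magnification.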

| SMILES | Activity |
| --- | --- |
| C=C[C@H](c1ccc(O)c(OC)c1)c1c(O)cc(O)c2c(=O)c(O)c(-c3ccccc3)oc12 | Active |

tested on: PANC-1; experiment: Induction of apoptosis in human PANC1 cells in nutrient-deprived condition assessed as nuclear condensation at 12.5 uM after 24 hrs by phase-contrast microscopy; format: functional, cell-based; conditions: not given; in short: as §1

| SMILES | Activity |
| --- | --- |
| C=C[C@H](c1ccc(O)c(OC)c1)c1c(O)cc(O)c2c(=O)c(O)c(-c3ccccc3)oc12 | Active |

tested on: PANC-1; experiment: Induction of apoptosis in human PANC1 cells in nutrient-deprived condition assessed as nuclear fragmentation at 12.5 uM after 24 hrs by phase-contrast microscopy; format: functional, cell-based; conditions: not given; in short: as §1

| SMILES | Activity |
| --- | --- |
| C=C[C@H](c1ccc(O)c(OC)c1)c1c(O)cc(O)c2c(=O)c(O)c(-c3ccccc3)oc12 | Active |

tested on: not listed separately; experiment: Cytotoxicity against human TIG3 cells after 24 hrs by WST-8 assay; conditions: tig-3, 24 h

| SMILES | Activity |
| --- | --- |
| C=C[C@H](c1ccc(O)c(OC)c1)c1c(O)cc(O)c2c(=O)c(O)c(-c3ccccc3)oc12 | Non-toxic |

tested on: PANC-1; experiment: Cytotoxicity against human PANC1 cells in nutrient-deprived condition assessed as preferential cell death after 24 hrs by WST-8 assay; conditions: not given

| SMILES | PC50 [µM] |
| --- | --- |
| COc1cc(O)c2c(c1)O[C@H](c1ccccc1)[C@@H](OC(C)=O)C2=O | 75.3 |
| COc1c(-c2ccc(O)cc2)oc2cc(O)ccc2c1=O | >100 |
| C=C[C@H](c1ccc(O)c(OC)c1)c1c(O)cc(O)c2c(=O)cc(-c3ccccc3)oc12 | 12.7 |
| O=C(/C=C/c1ccccc1)OCc1ccccc1 [BENZYL CINNAMATE] | >100 |
| CCC(=O)O[C@H]1C(=O)c2c(O)cc(O)cc2O[C@@H]1c1ccccc1 | 18.2 |
| COc1cc(O)c2c(c1)O[C@H](c1ccccc1)[C@@H](O)C2=O | 74.2 |
| O=C(/C=C/c1ccc(O)cc1)OC/C=C/c1ccccc1 | 38.2 |
| O=c1cc(-c2ccccc2)oc2cc(O)cc(O)c12 [CHRYSIN] | 88.7 |
| COc1cc(/C=C/C(=O)OCC(COC(=O)/C=C/c2ccc(O)c(OC)c2)OC(C)=O)ccc1O | 25.8 |
| COc1cc(O)cc2c1C(=O)[C@H](O)[C@@H](c1ccccc1)O2 | >100 |
| O=C1C[C@@H](c2ccc(O)cc2)Oc2cc(O)cc(O)c21 [NARINGENIN] | >100 |
| COc1cc(/C=C/C(=O)OCC(COC(=O)/C=C/c2ccc(O)cc2)OC(C)=O)ccc1O (stereo not given) | 32.7 |
| COc1cc(O)c2c(=O)c(O)c(-c3ccccc3)oc2c1 [IZALPININ] | >100 |
| O=C(O)/C=C/C=C/c1ccccc1 [JUAREZIC ACID] | >100 |
| CC(=O)OC(COC(=O)/C=C/c1ccc(O)cc1)COC(=O)/C=C/c1ccc(O)c(O)c1 (stereo not given) | 17.4 |
| O=C(O)/C=C/c1ccccc1 [CINNAMIC ACID] | >100 |
| CC(C)C(=O)O[C@H]1C(=O)c2c(O)cc(O)cc2O[C@@H]1c1ccccc1 | 19.8 |
| COc1cc(C=O)ccc1O [VANILLIN] | >100 |
| O=C(/C=C/c1ccccc1)OC/C=C/c1ccccc1 | >100 |
| COc1ccc(/C=C/C(=O)OCc2ccccc2)cc1OC | 58.8 |
| O=C(O)c1ccccc1 [BENZOIC ACID] | >100 |

| SMILES | PC50 [µM] |
| --- | --- |
| O=c1cc(-c2ccc(O)cc2)oc2cc(O)cc(O)c12 [APIGENIN] | 89.5 |
| COc1cc(/C=C/C(=O)O)ccc1O [FERULATE] | 66.6 |
| CC(=O)OCC(O)COC(=O)/C=C/c1ccc(O)cc1 (stereo not given) | >100 |
| COc1cc(-c2oc3cc(O)cc(O)c3c(=O)c2OC)ccc1O [3,3'-O-DIMETHYLQUERCETIN] | 59.8 |
| O=C(/C=C/c1ccc(O)cc1)OCc1ccccc1 | 23.8 |
| COc1cc(O)c2c(=O)cc(-c3ccccc3)oc2c1 [TECHTOCHRYSIN] | >100 |
| O=C1C[C@@H](c2ccccc2)Oc2cc(O)cc(O)c21 [PINOCEMBRIN] | 46.5 |
| COc1ccc(/C=C/C(=O)O)cc1OC [O,O'-DIMETHYLCAFFEIC ACID] | >100 |
| COc1ccc(/C=C/C(=O)OC/C=C/c2ccccc2)cc1OC | 98.9 |
| O=C(OC/C=C/c1ccccc1)c1ccccc1 | >100 |
| COc1ccc(/C=C/C(=O)OC/C=C/c2ccccc2)cc1O | 31.7 |
| COc1cc(O)c2c(c1)O[C@H](c1ccccc1)CC2=O [PINOSTROBIN] | >100 |
| CC(=O)O[C@H]1C(=O)c2c(O)cc(O)cc2O[C@@H]1c1ccccc1 | 36.6 |
| COc1cc(/C=C/C(=O)OCc2ccccc2)ccc1O [BENZYL FERULATE] | 17 |
| C=C[C@H](c1ccc(O)c(OC)c1)c1c(O)cc(O)c2c(=O)c(O)c(-c3ccccc3)oc12 | 4.6 |
| CC(C)CC(=O)O[C@H]1C(=O)c2c(O)cc(O)cc2O[C@@H]1c1ccccc1 | 17.5 |
| O=C(O)/C=C/c1ccc(O)cc1 [COUMARIC ACID] | 77 |
| O=c1c(O)c(-c2ccccc2)oc2cc(O)cc(O)c12 [GALANGIN] | 22.1 |
| CCC(C)C(=O)O[C@H]1C(=O)c2c(O)cc(OC)cc2O[C@@H]1c1ccccc1 (stereo not given in full) | 44.8 |
| CC(=O)OC(COC(=O)/C=C/c1ccc(O)cc1)COC(=O)/C=C/c1ccc(O)cc1 | 38.8 |
